Measured values from PMC11865470 (Communications Biology, 2025).
Entries after “also recorded” stand apart in the source; their conditions may differ.

What was measured:
Type in all cases: cell-based
[1] = molecular target: T1, KV3.4 (Homo sapiens, UniProt Q03721); assay: whole-cell patch-clamp, off-target channel, 10 μM compound; conditions: vs 0.1% DMSO
T1 sequence (Q03721 1-635): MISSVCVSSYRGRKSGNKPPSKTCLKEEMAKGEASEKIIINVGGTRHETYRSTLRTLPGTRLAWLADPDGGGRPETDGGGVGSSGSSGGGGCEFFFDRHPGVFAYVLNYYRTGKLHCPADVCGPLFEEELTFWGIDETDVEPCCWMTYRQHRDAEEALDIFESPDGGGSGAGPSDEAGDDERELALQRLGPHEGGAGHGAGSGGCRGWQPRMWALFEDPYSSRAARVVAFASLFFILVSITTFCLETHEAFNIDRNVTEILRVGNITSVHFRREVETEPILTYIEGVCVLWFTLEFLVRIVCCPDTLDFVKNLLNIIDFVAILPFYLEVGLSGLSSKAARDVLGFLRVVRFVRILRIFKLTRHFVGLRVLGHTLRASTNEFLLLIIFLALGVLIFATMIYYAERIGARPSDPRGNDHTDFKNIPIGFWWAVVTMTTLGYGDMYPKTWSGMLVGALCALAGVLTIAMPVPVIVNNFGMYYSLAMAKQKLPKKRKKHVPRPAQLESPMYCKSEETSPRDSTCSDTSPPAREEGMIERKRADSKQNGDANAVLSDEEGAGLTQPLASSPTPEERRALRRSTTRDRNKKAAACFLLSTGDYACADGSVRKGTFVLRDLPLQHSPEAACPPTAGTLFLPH
Summary of the method: (§1)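 KV channels in transiently transfected HEK293T cells, whole-cell. Pipette (mM): 140 KCl, 2.5 MgCl2, 11 EGTA, 10 HEPES, pH 7.4. Bath (mM): 145 NaCl, 2.8 KCl, 2 CaCl2, 1 MgCl2, 10 glucose, 10 HEPES, pH 7.4. 0.1% DMSO bath applied, then 10 μM test compound. DMSO vs compound inhibition ratio compared by unpaired t-test, n = 5.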

[2] = molecular target: T2, KV4.2 (Rattus norvegicus, UniProt Q63881); assay: as above; conditions: for sensitivity of channel to compound: vs 0.1% DMSO
T2 sequence (Q63881 1-630): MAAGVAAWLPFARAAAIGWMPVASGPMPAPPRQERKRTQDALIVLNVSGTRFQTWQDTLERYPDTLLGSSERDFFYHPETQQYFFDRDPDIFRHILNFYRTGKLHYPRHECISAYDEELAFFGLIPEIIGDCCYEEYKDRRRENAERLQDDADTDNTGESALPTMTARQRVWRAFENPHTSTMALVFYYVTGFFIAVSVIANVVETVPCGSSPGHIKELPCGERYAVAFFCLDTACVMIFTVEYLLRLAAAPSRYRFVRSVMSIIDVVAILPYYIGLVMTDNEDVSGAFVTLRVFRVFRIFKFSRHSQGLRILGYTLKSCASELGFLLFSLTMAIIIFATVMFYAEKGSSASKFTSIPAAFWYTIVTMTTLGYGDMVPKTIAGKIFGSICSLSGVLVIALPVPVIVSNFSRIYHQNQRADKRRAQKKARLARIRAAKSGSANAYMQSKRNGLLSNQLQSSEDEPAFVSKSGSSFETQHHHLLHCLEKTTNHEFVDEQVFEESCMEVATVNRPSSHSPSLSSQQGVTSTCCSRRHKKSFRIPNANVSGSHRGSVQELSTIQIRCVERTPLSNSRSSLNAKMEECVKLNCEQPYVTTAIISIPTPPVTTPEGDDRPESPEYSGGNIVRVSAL
Summary of the method: as §1

[3] = molecular target: T3, mOtop1/R554A (Mus musculus, UniProt Q80VM9, R554A); assay: patch-clamp, mOtop1 mutant; conditions: for effect of mutating R554 on the compound's action on Otop1: Fig 5I, J
T3 sequence (Q80VM9 1-600 R554A): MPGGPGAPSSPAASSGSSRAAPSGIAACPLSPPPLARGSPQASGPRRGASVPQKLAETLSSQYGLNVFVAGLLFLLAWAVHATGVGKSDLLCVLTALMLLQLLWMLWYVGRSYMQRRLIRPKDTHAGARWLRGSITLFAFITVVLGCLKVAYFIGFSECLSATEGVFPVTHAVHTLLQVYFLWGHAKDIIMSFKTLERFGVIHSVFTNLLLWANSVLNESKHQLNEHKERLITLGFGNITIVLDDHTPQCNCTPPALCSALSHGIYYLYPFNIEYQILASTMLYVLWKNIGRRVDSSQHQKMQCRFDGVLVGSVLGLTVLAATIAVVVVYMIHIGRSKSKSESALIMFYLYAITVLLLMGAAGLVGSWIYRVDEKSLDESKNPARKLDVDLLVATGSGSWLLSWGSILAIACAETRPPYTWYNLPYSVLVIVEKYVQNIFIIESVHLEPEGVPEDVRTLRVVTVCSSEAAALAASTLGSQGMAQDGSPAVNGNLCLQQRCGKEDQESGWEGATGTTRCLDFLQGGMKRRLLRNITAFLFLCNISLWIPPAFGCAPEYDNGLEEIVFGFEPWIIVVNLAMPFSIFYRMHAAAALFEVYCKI

[4] = molecular target: T4, KV3.3 (Mus musculus, UniProt Q63959); assay: whole-cell patch-clamp, off-target channel, 10 μM compound; conditions: vs 0.1% DMSO
T4 sequence (Q63959 1-769): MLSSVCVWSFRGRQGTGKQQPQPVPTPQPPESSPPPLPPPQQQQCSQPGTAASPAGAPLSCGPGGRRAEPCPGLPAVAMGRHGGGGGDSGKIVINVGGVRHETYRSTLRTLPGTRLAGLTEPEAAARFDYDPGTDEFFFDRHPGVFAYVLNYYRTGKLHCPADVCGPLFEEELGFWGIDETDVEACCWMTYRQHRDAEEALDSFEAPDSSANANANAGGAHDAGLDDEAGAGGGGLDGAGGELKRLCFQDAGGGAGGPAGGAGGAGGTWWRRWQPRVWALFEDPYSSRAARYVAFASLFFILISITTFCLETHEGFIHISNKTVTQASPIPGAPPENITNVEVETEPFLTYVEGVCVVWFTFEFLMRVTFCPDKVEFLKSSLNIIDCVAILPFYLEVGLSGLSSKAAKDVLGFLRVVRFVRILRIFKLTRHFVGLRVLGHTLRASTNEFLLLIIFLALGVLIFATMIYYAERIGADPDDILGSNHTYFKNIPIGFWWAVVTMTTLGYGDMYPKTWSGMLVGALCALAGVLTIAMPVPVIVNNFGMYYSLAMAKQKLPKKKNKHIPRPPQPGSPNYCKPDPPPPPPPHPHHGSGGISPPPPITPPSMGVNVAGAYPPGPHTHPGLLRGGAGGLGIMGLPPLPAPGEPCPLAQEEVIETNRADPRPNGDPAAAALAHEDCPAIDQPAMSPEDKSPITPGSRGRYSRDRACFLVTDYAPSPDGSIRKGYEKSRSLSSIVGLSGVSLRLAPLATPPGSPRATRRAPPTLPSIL
Summary of the method: as §1

Structure (SMILES) | sensitivity of channel to compound [1] | sensitivity of channel to compound [2] | response of mutant to MFaN ([3]; 10 μM, pH 5.5) | response of mutant to MFaN ([3]; pHs of 4.5, 5.0, and 6.0) | sensitivity of channel to compound [4] | effect of mutating R554 on the compound's action on Otop1 [3] | inhibition ratio [2] [%]
Cc1ccc(C(=O)Nc2ccc3ccccc3c2)o1 [MFaN, 5-methyl-N-2-naphthyl-2-furamide] | completely resistant | completely resistant | entirely unresponsive; also recorded: completely abolished | completely unresponsive | completely resistant | – | –
Cc1cc(NC(=O)c2ccc(Br)o2)ccc1NC(=O)c1ccco1 [B2FAMP, 5-Bromo-N-[4-(2-furoylamino)-3-methylphenyl]-2-furamide] | completely resistant | completely resistant | – | – | completely resistant | only partially reduced | –
CC(C)c1noc2ncc(C(=O)c3ccccc3O)cc12 [HIMOP, (2-hydroxyphenyl)-(3-propan-2-yl-5-isoxazolo[5,4-b]pyridinyl)methanone] | completely resistant | – | – | – | completely resistant | did not affect | 14.3
